Assay outcomes as filed in PubChem BioAssay.
A selection: hits, their analogues and other compounds. The true share with any hit is near 2.6%.
miR122 inh: miR-122 Renilla sensor signal increase in Huh7, primary screen, miR-122 inhibitor project, cell-based, single point, plate reader. hit rate 0.3% among 340,000. Huh7 miR-122 Renilla luciferase sensor, 48 h; neutral wells = 0, positive control = 100. activation (reporter increase), % at 12.5 µM;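 active = mean replicate activation score at least 90 and every replicate individually at or above 90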;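 note: higher luciferase means less miR-122 activity so hits act as miR-122 inhibitors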
Env fusion inh: inhibitors of HIV-1 Env-driven cell-cell fusion, primary screen, HeLa-JRFL effector, CEM21 target cells, luciferase. hit rate 1.1% among 360,000. inhibition, % at 12.3 µM. AID 651610, 2012;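 active = mean replicate inhibition score of at least 50 and every replicate individually at or above 50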;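 note: 0% = plate neutral controls and 100% = maraviroc near 300 nM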
rRNA inh HTS: reduced GFP signal of wild-type E. coli, primary screen, bacterial rRNA inhibitor project, GFP/RFP fluorescence, OD600, single point. GFP signal change (wild-type ribosome), % (test concentration not listed). hit rate 1.6% among 350,000. AID 720706, 2013. E. coli WT GFP vs humanized-ribosome RFP mutants, 24 h; active compounds read low; DMSO median 0, no signal -100;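 active = significant combined selectivity score with lowered wild-type GFP, culture density cut under 30%, mutant RFP and density less affected; inactive = any of these conditions unmet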
FN deposition inh: inhibitors of fibronectin matrix deposition, primary screen, AH1F cells, Alexa488-fibronectin fluorescence, plate reader; AH1F fibroblasts, overnight; inhibition, % at 12.6 µM; hit rate 0.086% among 350,000; AID 743247, 2014;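 active = mean inhibition across replicates of 30% or more, regardless of how many single replicates reach that level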;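 note: positive control wells lacked labelled fibronectin entirely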
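Assay system: AH1F fibroblast monolayer, labelled fibronectin deposition. Amount: 10000 cells per well. Also added: labelled fibronectin 24 nM. Compound: single-point pinned compound. Incubation: cell attachment 1 h, compound and FN exposure overnight. Detection: fluorescence after three HBSS washes, excitation 485 nm, emission 525 nm. Read-out: inhibition of fibronectin deposition signal.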
Vif imaging: HIV Vif self-association inhibitors, primary screen, imaging, HEK293T, single point; HEK293T cells, Vif self-association by quenched fluorescence, 24 h; inhibition, % at 7.49 µM; hit rate 0.35% among 340,000; in the data active = inhibition above about 50%, passing the limit was not always enough
S100A4 inh HTS: inhibitors of S100A4-myosin IIA peptide binding, primary screen, biochemical, fluorescence polarization, TAMRA-MyoIIA peptide; Protein S100-A4 (Homo sapiens), P26447; hit rate 0.14% among 360,000; inhibition, % at 10.7 µM; AID 652163, 2013;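 active = mean inhibition of at least 70% across replicates, with every replicate also reaching that level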
Target sequence (P26447 whole entry, looked up): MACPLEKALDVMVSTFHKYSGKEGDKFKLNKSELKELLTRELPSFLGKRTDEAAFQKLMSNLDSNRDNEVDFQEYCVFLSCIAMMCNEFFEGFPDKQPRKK
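assay system = human S100A4 monomer with TAMRA-labelled myosin IIA peptide | also added = labelled myosin peptide probe, 5 nM | incubation = 5 min between mix addition and reading | control set = DMSO and TFP controls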
* = called active by the depositor; ? = inconclusive; / = not tested or not shown; [ ] = dose if it differs, or a comment.

SMILES	miR122 inh	Env fusion inh	rRNA inh HTS	FN deposition inh	Vif imaging	S100A4 inh HTS
COc1cccc(CN2CC3(CCN(C(C)=O)CC3)c3c(n(C)c4cc(OC)ccc34)[C@H]2CO)c1	/	/	2.4	/	/	/
COC(=O)c1ccc(COC(=O)[C@@H]2CC(O)CN2S(=O)(=O)c2ccccc2[N+](=O)[O-])cc1 (stereo not given in full)	-15.5	-22.9	-17.4*	3.3	1.4	-17.8
CC(=NNC(=S)N1CCCC1)c1ccccn1	52.8	33.1	1.2	3.1	-15.4	-5.4
CCCC(=O)Nc1ccc2c(c1)OC[C@H](C)N(CCC(F)(F)F)C[C@H](C)[C@@H](OC)CN(C)C2=O	/	/	-0.3	4.8	/	131.2*
CCOc1ccc(C2=Nn3c(nnc3-c3ccccc3OC)SC2)cc1	86.4	?	/	/	12.1	/
CCCCc1c(-c2ccccc2OC)ncn1C(C)c1ccccc1 (stereo not given)	/	76.3*	-57.9	12.0	/	2.8
COc1ccc(-c2c[n+]3c(n2-c2ccccc2)SCC3)cc1	0.1	1.6	-0.1	5.1	-5.0	-1.0
CCO[C@H]1OC(C(=O)NCc2ccccc2)=C[C@@H](c2ccccc2)[C@@H]1CCCO	2.1	-10.6	-24.9*	-2.2	4.1	-0.8
